According to article PMC5900865 (Clinical Pharmacology in Drug Development, 2017):

Tests used:
[1] = Study 1B multiple-dose pharmacokinetics; format: in vivo, human; conditions: for half-life / AUC(0-t): human, plasma, oral, fed; for Fe0–x, fraction excreted (VOR): 5 mg daily
In short: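 Men (5, 10, 20 mg) and women (5, 10 mg) were dosed orally, fed, daily for 12 days. Plasma was sampled on day 1 predose to […]. Urine came from the 5 mg cohort predose days 1–16 then in 24-h intervals, and for 10/20 mg on day 12 at 0–24 h. Analysis was by HPLC-MS/MS and noncompartmental.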

CYP2C8 = conditions: cited from earlier work
[2] = Study 1A single-rising-dose pharmacokinetics; format: in vivo, human; conditions: for Tmax / half-life / AUC(0-inf) / Cmax: human, plasma; for CL/F / Fe0–48, cumulative excretion ratio (% of dose): fasted, men; for Fe0–48, cumulative excretion ratio (% of dose): urine 0 to 48 hours
In short: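 Healthy men received single oral doses of 2.5–40 mg. The 2.5 mg cohort was redosed fed (30 min post-breakfast) on day 15 after a 14-day washout. EDTA plasma was sampled predose and 1–216 h postdose; urine was pooled at 0–6, 6–12, 12–24 and 24–48 h. Samples were stored at ≤ −20 °C, liquid–liquid extracted and assayed by HPLC-MS/MS. Parameters came from noncompartmental analysis.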

CYP2C9 = conditions: cited from earlier work
CYP2D6 = conditions: cited from earlier work
[3] = system: healthy adult men and women; assay: Study 1B safety evaluation; format: in vivo, human
In short: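 Double-blind, placebo-controlled (2:1) multiple-dose study. Men received 5, 10 or 20 mg and women 5 or 10 mg, oral and fed, daily on days 1–12. Women were dosed only after that dose was assessed in men. Participants were discharged day 17, with post-study exam day 20. AEs, weight, vitals, 12-lead ECG and clinical labs were recorded. TEAE incidence, intensity and drug relationship were assessed by dose and sex versus placebo.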

CYP2C19 = conditions: cited from earlier work
CYP2B6 = conditions: cited from earlier work
CYP2A6 = conditions: cited from earlier work
[4] = Study 3 food-effect pharmacokinetics; format: in vivo, human
In short: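 Open-label two-period crossover in healthy men given 10 mg orally on days 1 and 15, fasted or fed. Fasted dosing followed ≥10 h fasting, with water. Fed dosing came within 10 min after a high-fat breakfast (≥900 kcal, ≥35% fat) eaten within 20 min. Plasma was sampled predose to 168 h; urine was pooled to 168 h. Log-transformed Cmax/AUC were analysed by ANOVA with 90% CI of back-transformed LS mean ratios. Tmax used Wilcoxon signed-rank.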

healthy Japanese adults = assay: Safety evaluation across all 3 studies; format: in vivo, human; conditions: any of the studies
CYP1A2 = conditions: cited from earlier work
[5] = single 2.5 mg, n = 5, mean (SD)

Molecule `Cc1ccc(Sc2ccccc2N2CCNCC2)c(C)c1` [Vortioxetine, 1‐[2‐(2,4‐dimethylphenylsulfanyl)phenyl]piperazine] has a half-life ([1]; male, 10 mg, T1/2, day 12, male, 10 mg daily, n = 6, mean (SD)) of 65.1 h, an AUC(0-t) ([1]; male, 20 mg, AUC0–24, day 1, male, 20 mg daily, n = 6, mean (SD)) of 0.11 µg·h/mL and an AUC(0-t) ([1]; male, 20 mg, AUC0–24, day 12, male, 20 mg daily, n = 6, mean (SD)) of 0.433 µg·h/mL. For the same molecule, the half-life ([1]; male, 20 mg, T1/2, day 1, male, 20 mg daily, n = 6, mean (SD)) was 44 h, the half-life ([1]; male, 20 mg, T1/2, day 12, male, 20 mg daily, n = 6, mean (SD)) was 56.8 h and the “Fe0–x, fraction excreted (VOR)” value ([1]; urine 0 to 24 hours (day 1), female, n = 5, mean (SD)) was 0.00 (0.0) %. The “Fe0–x, fraction excreted (VOR)” value ([1]; urine 0 to 24 hours (day 1), male, n = 6, mean (SD)) was 0.00 (0.0) %, the “Fe0–x, fraction excreted (VOR)” value ([1]; urine 0 to 288 hours (day 12), female, n = 5, mean (SD)) was 0.0494 (0.087) % and the “Fe0–x, fraction excreted (VOR)” value ([1]; urine 0 to 288 hours (day 12), male, n = 6, mean (SD)) was 0.0072 (0.018) %. The “inhibitory or inducing effect in vitro” value (CYP2C8) was “No inhibitory or inducing effect”, the Tmax ([2]; both, po) was 6 to 13 h and the half-life ([2]; male, oral) was 50 to 70 h. The AUC(0-inf) ([2]; male, oral, 2.5 mg) was 0.0565 µg·h/mL, the Cmax ([2]; male, oral, 2.5 mg) was 0.8 ng/mL and the Tmax ([2]; male, oral, 2.5 mg) was 10 h. For the same molecule, the AUC(0-inf) ([2]; male, oral, 5 mg) was 0.188 µg·h/mL, the Cmax ([2]; male, oral, 5 mg) was 1.9 ng/mL and the Tmax ([2]; male, oral, 5 mg) was 10 h. It also gave a half-life ([2]; male, oral, 5 mg) of 69.4 h, an AUC(0-inf) ([2]; male, oral, 10 mg) of 0.348 µg·h/mL and a Cmax ([2]; male, oral, 10 mg) of 3.5 ng/mL. The Tmax ([2]; male, oral, 10 mg) was 10 h, the half-life ([2]; male, oral, 10 mg) was 66 h and the AUC(0-inf) ([2]; male, oral, 20 mg) was 0.56 µg·h/mL. It also gave a Cmax ([2]; male, oral, 20 mg) of 7.7 ng/mL, a Tmax ([2]; male, oral, 20 mg) of 9 h and an AUC(0-inf) ([2]; male, oral, 40 mg) of 1.31 µg·h/mL. For the same molecule, the Cmax ([2]; male, oral, 40 mg) was 19.4 ng/mL, the Tmax ([2]; male, oral, 40 mg) was 6.3 h and the CL/F [2, 5] was 50 (20) L/h. The CL/F ([2]; single 5 mg, n = 6, mean (SD)) was 29.6 (10.3) L/h, the CL/F ([2]; single 10 mg, n = 6, mean (SD)) was 35.2 (19.2) L/h and the CL/F ([2]; single 20 mg, n = 6, mean (SD)) was 41.4 (17.6) L/h. The CL/F ([2]; single 40 mg, n = 4, mean (SD)) was 34.0 (13.1) L/h, the “Fe0–48, cumulative excretion ratio (% of dose)” value [2, 5] was 0.0 (0.0) % and the “Fe0–48, cumulative excretion ratio (% of dose)” value ([2]; single 5 mg, n = 6, mean (SD)) was 0.0 (0.0) %. The “Fe0–48, cumulative excretion ratio (% of dose)” value ([2]; single 10 mg, n = 6, mean (SD)) was 0.007 (0.018) %, the “Fe0–48, cumulative excretion ratio (% of dose)” value ([2]; single 20 mg, n = 6, mean (SD)) was 0.023 (0.023) % and the “Fe0–48, cumulative excretion ratio (% of dose)” value ([2]; single 40 mg, n = 4, mean (SD)) was 0.034 (0.017) %. The “inhibitory or inducing effect in vitro” value (CYP2C9) was “No inhibitory or inducing effect”, the “inhibitory or inducing effect in vitro” value (CYP2D6) was “No inhibitory or inducing effect” and the tolerated multiple dose ([3]; healthy men) was “up to 20 mg”. The tolerated multiple dose ([3]; healthy women) was no more than 10 mg, the “intensity of TEAEs” value ([3]; multiple doses, all groups) was “all TEAEs were mild in intensity” and the “inhibitory or inducing effect in vitro” value (CYP2C19) was “No inhibitory or inducing effect”. The “inhibitory or inducing effect in vitro” value (CYP2B6) was “No inhibitory or inducing effect”, the “inhibitory or inducing effect in vitro” value (CYP2A6) was “No inhibitory or inducing effect” and the Tmax ([4]; male, human, plasma, oral, 10 mg) was 12 h. The “90%CIs for the LS mean ratios of Cmax and AUC (fed vs fasted)” value ([4]; single 10 mg, no‐effect boundary 90%CI, 0.8–1.25) was “within the no‐effect boundary”, the “deaths or serious AEs” value (healthy Japanese adults) was “no deaths or serious AEs leading to trial discontinuation were observed” and the “inhibitory or inducing effect in vitro” value (CYP1A2) was “No inhibitory or inducing effect”.
